Measured values collected from several papers.
Protocols differ between the studies behind these lines.
CA12: Carbonic anhydrase 12 (CA12, Homo sapiens, UniProt O43570)
DRD3: D(3) dopamine receptor (DRD3, Homo sapiens, UniProt P35462)
SLC6A3: Sodium-dependent dopamine transporter (SLC6A3, Homo sapiens, UniProt Q01959)

With `CCOC(=O)c1ccc(=O)oc1` the Ki was 92.6 µM (CA12; enzyme activity, inhibitor, stopped-flow).
With `COc1cc(C(F)(F)F)c(Cl)cc1NS(=O)(=O)c1c(C)[nH]c(C)c1C(=O)N1CCC(F)(F)C1` the IC50 was 7.2 µM (DRD3; β-arrestin recruitment, antagonist).
For `C#CCOC(=O)c1ccc(=O)oc1`, the Ki was 76.3 µM (CA12; enzyme activity, inhibitor, stopped-flow).
For `OC[C@@]12C[C@@H]1[C@@H](n1cnc3c(Nc4ccccc4)nc(I)nc31)[C@H](O)[C@@H]2O`, the EC50 was 3 µM (SLC6A3; ligand displacement, radioligand).
With `C#CCNC(=O)c1ccc(=O)oc1` the Ki was 68.1 µM (CA12; enzyme activity, inhibitor, stopped-flow).
`CNc1nc(I)nc2c1ncn2[C@H]1[C@H](O)[C@H](O)[C@]2(CC#N)C[C@H]12` has an EC50 of greater than 10 µM (SLC6A3; ligand displacement, radioligand).
`Cc1[nH]c(C)c(S(=O)(=O)Nc2ccc(C3CC3)c(Cl)c2)c1C(=O)N1CCC(F)(F)C1` has an IC50 of 13 µM (DRD3; β-arrestin recruitment, antagonist).
For `COc1ccc(-n2cc(CNC(=O)c3ccc(=O)oc3)nn2)cc1`, the Ki was 58.7 µM (CA12; enzyme activity, inhibitor, stopped-flow).
For `CCOC(=O)[C@@]12C[C@@H]1[C@@H](n1cnc3c(NCCCCCc4ccccc4)nc(I)nc31)[C@H](O)[C@@H]2O`, the Ki was 1.6 µM (SLC6A3; ligand displacement, radioligand).
For `O=C(NCc1cn(-c2ccccc2)nn1)c1ccc(=O)oc1`, the Ki was 62 µM (CA12; enzyme activity, inhibitor, stopped-flow).
With `OC[C@@]12C[C@@H]1[C@@H](n1cnc3c(NCCCCCCc4ccccc4)nc(I)nc31)[C@H](O)[C@@H]2O` the Ki was 0.89 µM (SLC6A3; ligand displacement, radioligand).
With `Cc1[nH]c(C)c(S(=O)(=O)Nc2ccc(C(F)(F)F)c(Cl)c2)c1C(=O)N1C[C@@H](F)[C@H](F)C1` (relative stereo) the IC50 was 0.58 µM (DRD3; G protein activation, antagonist, BRET).
`O=C(Oc1ccccc1)c1ccc(=O)oc1` has a Ki of 65.7 µM (CA12; enzyme activity, inhibitor, stopped-flow).
With `N#CSCc1cc(=O)oc2cc(O)ccc12` the Ki was 0.0236 µM (CA12; enzyme activity, inhibitor, stopped-flow).
The Ki of `O=C(OCc1cn(-c2ccc(Cl)cc2)nn1)c1ccc(=O)oc1` is reported as 61.3 µM (CA12; enzyme activity, inhibitor, stopped-flow).
For `OCc1ccccc1O[C@@H]1O[C@H](CO)[C@@H](O)[C@H](O)[C@H]1O`, the EC50 was 5520 µM (Taste receptor type 2 member 16 (TAS2R16, Homo sapiens, UniProt Q9NYV7, N96T); inositol phosphate, agonist, TR-FRET).
`N#CC[C@@]12C[C@@H]1[C@@H](n1cnc3c(NCc4cccc(Cl)c4)nc(C#Cc4ccc(Cl)s4)nc31)[C@H](O)[C@@H]2O` gave a Ki of 1.2 µM (SLC6A3; ligand displacement, radioligand).
With `Cc1[nH]c(C)c(S(=O)(=O)Nc2ccc(C(F)(F)F)c(Cl)c2)c1C(=O)O` the IC50 was 19 µM (DRD3; G protein activation, antagonist, BRET).
With `OC[C@@]12C[C@@H]1[C@@H](n1cnc3c(N[C@@H](C4CCC4)C4CC4)nc(C#Cc4ccc(Cl)s4)nc31)[C@H](O)[C@@H]2O` the Ki was 0.89 µM (SLC6A3; ligand displacement, radioligand).
`Cc1[nH]c(C)c(S(=O)(=O)Nc2ccc(C(F)(F)F)c(Cl)c2)c1C(=O)N(C)CC(F)(F)F` has an IC50 of 4.6 µM (DRD3; G protein activation, antagonist, BRET).
`CCOC(=O)[C@@]12C[C@@H]1[C@@H](n1cnc3c(NCc4cccc(Cl)c4)nc(C#Cc4ccc(Cl)s4)nc31)[C@H](O)[C@@H]2O` has a Ki of 0.94 µM (SLC6A3; ligand displacement, radioligand).
`Cc1[nH]c(C)c(S(=O)(=O)Nc2ccc(C(F)(F)F)c(Cl)c2)c1C(=O)N1CC[C@@H](F)C1` gave an IC50 of 5.1 µM (DRD3; β-arrestin recruitment, antagonist).
`N#C[C@@]12C[C@@H]1[C@@H](n1cnc3c(Nc4ccccc4)nc(C#Cc4ccc(Cl)s4)nc31)[C@H](O)[C@@H]2O` gave a Ki of 1.5 µM (SLC6A3; ligand displacement, radioligand).
`Cc1[nH]c(C)c(S(=O)(=O)Nc2ccc(C(F)(F)F)c(Cl)c2)c1C(=O)NCC(F)(F)F` gave an IC50 of 4 µM (DRD3; G protein activation, antagonist, BRET).
`O=C(OC1CCCCC1)c1ccc(=O)oc1` gave a Ki of 3.12 µM (CA12; enzyme activity, inhibitor, stopped-flow).
`Cc1[nH]c(C)c(S(=O)(=O)Nc2ccc(S(C)(=O)=O)c(Cl)c2)c1C(=O)N1CCC(F)(F)C1` gave an IC50 of 23 µM (DRD3; G protein activation, antagonist, BRET).
With `NCC(=O)O` the EC50 was 0.32 µM (Glutamate NMDA receptor; GRIN1/GRIN2B (GRIN1/GRIN2B, Homo sapiens, UniProt Q05586+Q13224); ion current, agonist, two-electrode voltage clamp; oocytes).
